ChEMBL document CHEMBL4052603, “Branimycins B and C, Antibiotics Produced by the Abyssal Actinobacterium Pseudonocardia carboxydivorans M-227” (2017)
≈ marks a conversion by molar mass, not a printed value.

Tests used:
Assay type in all cases: functional
[1] = tested on: Bacteroides fragilis; test: Antibacterial activity against Bacteroides fragilis 61592 by CLSI method
[2] = tested on: Staphylococcus aureus; test: Antibacterial activity against methicillin-resistant Staphylococcus aureus MB5393 by CLSI method
Method in brief: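 Broth microdilution: 90 μL diluted inoculum plus 8.4 μL medium (LB or BHI) and 1.6 μL compound dilution. Compounds tested as 2-fold serial dilutions from 160 to 0.31 μg/mL, in triplicate. Vancomycin (32 to 4 μg/mL) served as positive control and amphotericin B (16 to 0.25 μg/mL) as negative control.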

[3] = tested on: Klebsiella pneumoniae; test: Antibacterial activity against Klebsiella pneumoniae ATCC 700603 by CLSI method
[4] = tested on: Escherichia coli; test: Antibacterial activity against Escherichia coli ESS by CLSI method
Method in brief: (§1)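 CLSI susceptibility testing on Mueller-Hinton agar; clinical isolates came from patients with infections.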

[5] = tested on: Acinetobacter baumannii; test: Antibacterial activity against Acinetobacter baumannii MB5973 after 20 hrs by spectrophotometric method; conditions: MB5973, 20 h
[6] = tested on: Staphylococcus aureus; test: Antibacterial activity against Staphylococcus aureus 11497 by CLSI method; method in brief: as §1
[7] = tested on: Staphylococcus aureus; test: Antibacterial activity against Staphylococcus aureus ATCC 43300 by CLSI method
[8] = tested on: Bacteroides fragilis; test: Antibacterial activity against Bacteroides fragilis ATCC 25285 by CLSI method
[9] = tested on: Mycobacterium tuberculosis; test: Antibacterial activity against Mycobacterium tuberculosis MDR-2 by CLSI method
Method in brief: (§2)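 Agar proportion method for slowly growing mycobacteria on Middlebrook 7H10 agar supplemented with 10% OADC and 0.5% glycerol.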

[10] = tested on: Haemophilus influenzae; test: Antibacterial activity against Haemophilus influenzae ATCC 49247 by CLSI method
[11] = tested on: Mycobacterium tuberculosis; test: Antibacterial activity against Mycobacterium tuberculosis H37Rv by CLSI method; method in brief: as §2
[12] = tested on: Haemophilus influenzae; test: Antibacterial activity against Haemophilus influenzae 10996 by CLSI method; method in brief: as §1
[13] = tested on: Corynebacterium urealyticum; test: Antibacterial activity against Corynebacterium urealyticum 1492 by CLSI method
Method in brief: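 CLSI procedure on trypticasein soy agar with 5% sheep blood.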

[14] = tested on: Enterococcus faecalis; test: Antibacterial activity against Enterococcus faecalis ATCC 51299 by CLSI method; method in brief: as §1
[15] = tested on: Enterococcus faecium; test: Antibacterial activity against Enterococcus faecium 10701 by CLSI method; method in brief: as §1
[16] = tested on: Pseudomonas aeruginosa; test: Antibacterial activity against Pseudomonas aeruginosa PAO1 after 20 hrs by spectrophotometric method; conditions: PAO1, 20 h
[17] = tested on: Streptococcus pyogenes; test: Antibacterial activity against Streptococcus pyogenes 81293 by CLSI method
Method in brief: (§3)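 CLSI procedure on Mueller-Hinton agar, supplemented per CLSI conditions for S. pneumoniae, S. pyogenes and N. meningitidis.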

[18] = tested on: Micrococcus luteus; test: Antibacterial activity against Micrococcus luteus ATCC 14452 by CLSI method; method in brief: as §1
[19] = tested on: Staphylococcus aureus; test: Antibacterial activity against methicillin-sensitive Staphylococcus aureus MB2865 by CLSI method
Method in brief: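 MSSA MB2865 tested with diluted inoculum mixed with medium (LB or BHI) plus compound dilution. Twofold serial dilutions from 160 to 0.31 μg/mL, in triplicate. Penicillin G (0.312 to 0.039 μg/mL) was the positive control and amphotericin B (16 to 0.25 μg/mL) the negative control.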

[20] = tested on: Neisseria meningitidis; test: Antibacterial activity against Neisseria meningitidis 71327 by CLSI method; method in brief: as §3
[21] = tested on: Staphylococcus aureus; test: Antibacterial activity against Staphylococcus aureus ATCC 25923 by CLSI method; method in brief: as §1
[22] = tested on: Enterococcus faecalis; test: Antibacterial activity against Enterococcus faecalis 10544 by CLSI method; method in brief: as §1
[23] = tested on: Mycobacterium tuberculosis; test: Antibacterial activity against Mycobacterium tuberculosis MDR-1 by CLSI method; method in brief: as §2
[24] = tested on: Staphylococcus aureus; test: Antibacterial activity against Staphylococcus aureus ATCC 6538P by CLSI method; method in brief: as §1
[25] = tested on: Clostridium perfringens; test: Antibacterial activity against Clostridium perfringens 103281 by CLSI method
[26] = tested on: Streptococcus pneumoniae; test: Antibacterial activity against Streptococcus pneumoniae 64412 by CLSI method; method in brief: as §3
[27] = tested on: Enterococcus faecalis; test: Antibacterial activity against Enterococcus faecalis ATCC 29212 by CLSI method; method in brief: as §1
[28] = tested on: Escherichia coli; test: Antibacterial activity against Escherichia coli MB2884 after 20 hrs by spectrophotometric method; conditions: MB2884, 20 h

SMILES	MIC [1] [µg/mL]	MIC [2] [µg/mL]	MIC [3] [µg/mL]	MIC [4] [µg/mL]	MIC [5] [µg/mL]	MIC [6] [µg/mL]	MIC [7] [µg/mL]	MIC [8] [µg/mL]	MIC [9] [µg/mL]	MIC [10] [µg/mL]	MIC [11] [µg/mL]	MIC [12] [µg/mL]	MIC [13] [µg/mL]	MIC [14] [µg/mL]	MIC [15] [µg/mL]	MIC [16] [µg/mL]	MIC [17] [µg/mL]	MIC [18] [µg/mL]	MIC [19] [µg/mL]	MIC [20] [µg/mL]	other results
COC[C@H]1[C@@H](O)[C@@H]2O[C@@]34/C(C)=C/[C@@H](C)[C@@H]([C@H](O)CO)OC(=O)[C@H](COC)[C@H]3C=C[C@@H]2[C@H]4[C@@H]1O	> 128	20 to 40 (≈ 42.7 to 85.4 µM)	> 80	128 (≈ 273 µM)	> 80	> 64	> 64	128 (≈ 273 µM)	> 32	> 64	> 32	> 64	16 (≈ 34.1 µM)	> 64	> 64	> 80	> 128	16 (≈ 34.1 µM)	80 (≈ 171 µM)	64 (≈ 137 µM)	MIC [21]: 64 µg/mL (≈ 137 µM); MIC [22]: 64 µg/mL (≈ 137 µM); MIC [23]: > 32 µg/mL; MIC [24]: 32 µg/mL (≈ 68.3 µM); MIC [25]: 16 µg/mL (≈ 34.1 µM); MIC [26]: > 128 µg/mL; MIC [27]: > 64 µg/mL; MIC [28]: > 80 µg/mL
COC[C@H]1C(=O)O[C@H]([C@H](O)CO)[C@H](C)/C=C(\C)[C@@]23O[C@H]4[C@H](O)[C@H](C)[C@@H](O)[C@@H]2[C@H]4C=C[C@H]13	128 (≈ 292 µM)	> 160	> 80	64 (≈ 146 µM)	> 80	> 64	> 64	32 (≈ 73 µM)	> 32	32 (≈ 73 µM)	> 32	> 64	8 (≈ 18.2 µM)	> 64	> 64	> 80	> 128	1 (≈ 2.28 µM)	> 160	32 (≈ 73 µM)	MIC [21]: > 64 µg/mL; MIC [22]: > 64 µg/mL; MIC [23]: > 32 µg/mL; MIC [24]: > 128 µg/mL; MIC [25]: 32 µg/mL (≈ 73 µM); MIC [26]: > 128 µg/mL; MIC [27]: > 64 µg/mL; MIC [28]: > 80 µg/mL
